From ChEMBL document CHEMBL3808334, “Synthesis and in vitro evaluation of novel triazine analogues as anticancer agents and their interaction studies with bovine serum albumin” (Eur J Med Chem, 2016) come the findings set out here.

What all share (format): ADME
Common to all, as to details: cattle, isolated protein

Data set [1] deals with T1, Albumin (Bos taurus, UniProt P02769). The data set can be described thus: Binding affinity to bovine serum albumin assessed as binding constant in absorption spectra by Benesie-Hildebrand plot analysis. The method, boiled down:
(§1)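 BSA, 10 µM, in 0.1 M phosphate buffer pH 7.4, titrated with compound (0–20 µM per the figure; diluted from 10⁻³ mol L⁻¹ DMSO stocks). Run at 300 K in a 1 cm quartz cell. UV spectra taken 200–800 nm after 5 min equilibration; fluorescence excited at 280 nm, emission 351 nm, slit 10 nm. K is the intercept/slope ratio of a linear fit of 1/(A₀−A) or 1/(F₀−F) vs 1/[compound].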

The target in data set [2] is T1, Albumin. As to the kind of experiment: Binding affinity to bovine serum albumin assessed as hyperchromicity in absorption spectra up to 20 uM after 5 mins by UV-visible spectroscopic analysis relative to control. The method, boiled down: (§2)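 UV-visible absorption titration of 10 µM BSA in 0.1 M phosphate buffer pH 7.4 with increasing compound, 0–20 µM. Compounds diluted from DMSO stocks into buffer. Spectra recorded 200–800 nm in a 1 cm quartz cell at 300 K after 5 min equilibration. The BSA band is at 279 nm; changes are compared with BSA alone.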

The target in data set [3] is T1, Albumin. As to the kind of experiment: Binding affinity to bovine serum albumin assessed as enhancement in emission spectra up to 20 uM by fluorescence spectroscopic analysis relative to control. The method, boiled down: (§3)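 Fluorescence titration of 10 µM BSA in 0.1 M phosphate buffer pH 7.4 with compound at 0–20 µM, diluted from DMSO stocks. Excitation 280 nm, slit 10 nm, 1 cm quartz cell, 300 K. Changes in the 350 nm Trp emission, new bands near 370–373 nm and isoemissive points are read against BSA alone.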

Data set [4] concerns the target T1, Albumin. As to the kind of experiment: Binding affinity to bovine serum albumin assessed as isoemissive point up to 20 uM by fluorescence spectroscopic analysis relative to control. The method, boiled down:
as §3

For data set [5], the target named is T1, Albumin. As to the kind of experiment: Binding affinity to bovine serum albumin assessed as red shift in emission intensity up to 20 uM by fluorescence spectroscopic analysis relative to control. The method, boiled down:
as §3

For data set [6], the target named is T1, Albumin. The data set can be described thus: Binding affinity to bovine serum albumin assessed as binding constant in emission spectra by Benesie-Hildebrand plot analysis. The method, boiled down: as §1
Data set [7] addresses T1, Albumin. The data set can be described thus: Binding affinity to bovine serum albumin assessed as change in hyperchromicity in absorption spectra up to 20 uM after 5 mins by UV-visible spectroscopic analysis relative to control. The method, boiled down:
as §2

The target of data set [8] is T1, Albumin. The data set can be described thus: Binding affinity to bovine serum albumin up to 20 uM after 5 mins by fluorescence spectroscopic analysis. The method, boiled down: as §3

T1 sequence (P02769 whole entry): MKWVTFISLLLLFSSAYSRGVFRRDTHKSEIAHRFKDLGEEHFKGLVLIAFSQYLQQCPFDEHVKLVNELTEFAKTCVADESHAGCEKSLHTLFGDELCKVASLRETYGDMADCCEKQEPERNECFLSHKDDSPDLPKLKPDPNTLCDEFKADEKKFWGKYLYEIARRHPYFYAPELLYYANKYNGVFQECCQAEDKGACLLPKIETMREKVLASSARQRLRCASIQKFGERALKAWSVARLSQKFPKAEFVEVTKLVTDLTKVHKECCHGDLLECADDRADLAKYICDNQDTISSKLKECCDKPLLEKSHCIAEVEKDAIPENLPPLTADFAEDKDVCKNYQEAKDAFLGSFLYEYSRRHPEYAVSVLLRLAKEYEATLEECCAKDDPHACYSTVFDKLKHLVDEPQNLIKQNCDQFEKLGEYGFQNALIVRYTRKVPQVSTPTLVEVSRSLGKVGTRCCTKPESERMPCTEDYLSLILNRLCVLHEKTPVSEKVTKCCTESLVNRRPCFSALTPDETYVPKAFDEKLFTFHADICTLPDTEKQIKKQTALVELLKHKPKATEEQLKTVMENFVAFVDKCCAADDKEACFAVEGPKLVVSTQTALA

For `c1ccc(CNc2nc(Nc3ccc(-c4nc5ccccc5[nH]4)cc3)nc(N3CCOCC3)n2)cc1`, the results for the K at Albumin [1] and at Albumin [6] were 1.2 ×10⁴ /M and 1.8 ×10⁵ /M, respectively. The Activity at Albumin [2] amounted to 88.44%; at Albumin [3], 42.06%; on Albumin [4], 352 nm; at Albumin [5], 24 nm.
Regarding `CN1CCN(c2nc(Nc3ccc(-c4nc5ccccc5[nH]4)cc3)nc(N3CCOCC3)n2)CC1`, the K is 8.5 ×10⁴ /M on Albumin [1] and 2.6 ×10⁴ /M on Albumin [6]. Further, the Activity on Albumin [2] is on record as 75.98%; on Albumin [3] it was 77.53%; on Albumin [4] it was 339 nm; at Albumin [5] it was 22 nm.
With `c1csc(-c2nc(Nc3ccc(-c4nc5ccccc5[nH]4)cc3)nc(N3CCOCC3)n2)c1`, the Activity entry at Albumin [7] and at Albumin [8] was “Not Active” throughout.
For the compound `NNc1nc(Nc2ccc(-c3nc4ccccc4[nH]3)cc2)nc(N2CCOCC2)n1`, the Activity entry at Albumin [7] and at Albumin [8] was “Not Active” throughout.
As to `c1ccc2[nH]c(-c3ccc(Nc4nc(NCCN5CCOCC5)nc(N5CCOCC5)n4)cc3)nc2c1`, the K at Albumin [1] is 8.4 ×10⁴ /M; on Albumin [6], 5.7 ×10⁴ /M. The Activity on Albumin [2] is 85.95%; on Albumin [3] it was 57.22%; at Albumin [4], 345 nm; at Albumin [5], 23 nm.
With `c1ccc2[nH]c(-c3ccc(Nc4nc(N5CCCC5)nc(N5CCOCC5)n4)cc3)nc2c1`, the K at Albumin [1] is recorded as 1 ×10⁵ /M; on Albumin [6], 5.4 ×10⁴ /M. The Activity at Albumin [2] came out at 65.29%; on Albumin [3], 68.99%; at Albumin [4], 341 nm; at Albumin [5] it was 22 nm.
`OCCNc1nc(Nc2ccc(-c3nc4ccccc4[nH]3)cc2)nc(N2CCOCC2)n1`: the K at Albumin [1] is given as 9.5 ×10⁴ /M; at Albumin [6] it was 8 ×10⁴ /M. The Activity stood at 90.6% at Albumin [2], 71.82% at Albumin [3], 340 nm on Albumin [4] and 23 nm at Albumin [5].
`c1coc(-c2nc(Nc3ccc(-c4nc5ccccc5[nH]4)cc3)nc(N3CCOCC3)n2)c1`: the Activity entry on Albumin [7] and at Albumin [8] was “Not Active” in each case.
`c1ccc2[nH]c(-c3ccc(Nc4nc(NC5CCCCC5)nc(N5CCOCC5)n4)cc3)nc2c1`: the values for the K on Albumin [1] and at Albumin [6] were 1 ×10⁵ /M and 1.6 ×10⁵ /M, respectively. The Activity at Albumin [2] was found to be 85.87%; on Albumin [3] it was 23.12%; at Albumin [4] it was 349 nm; at Albumin [5], 17 nm.
For `c1ccc2[nH]c(-c3ccc(Nc4nc(N5CCOCC5)nc(N5CCOCC5)n4)cc3)nc2c1`, the K at Albumin [1] is recorded as 7 ×10⁴ /M; on Albumin [6] it was 6.9 ×10⁴ /M. Besides, the Activity on Albumin [2] is 72.93%; on Albumin [3], 63.43%; at Albumin [4], 350 nm; at Albumin [5], 24 nm.
`FC(F)(F)c1ccc(-c2nc(Nc3ccc(-c4nc5ccccc5[nH]4)cc3)nc(N3CCOCC3)n2)cc1`: the Activity result on Albumin [7] and on Albumin [8] was “Not Active” in each case.
As for `NCCNc1nc(Nc2ccc(-c3nc4ccccc4[nH]3)cc2)nc(N2CCOCC2)n1`, the values for the K at Albumin [1] and on Albumin [6] were 6.3 ×10⁴ /M and 1.3 ×10⁵ /M, respectively. Besides, the Activity on Albumin [2] was determined as 70.53%; at Albumin [3] it was 69.01%; on Albumin [4], 347 nm; at Albumin [5] it was 22 nm.
Consider `OCCN1CCN(c2nc(Nc3ccc(-c4nc5ccccc5[nH]4)cc3)nc(N3CCOCC3)n2)CC1`, for which the K came out at 1.2 ×10⁵ /M on Albumin [1] and 5.4 ×10⁴ /M on Albumin [6]. Further, the Activity on Albumin [2] came to 68.72%; at Albumin [3], 73.21%; at Albumin [4], 343 nm; at Albumin [5] it was 25 nm.
